Results from the M2OR odorant receptor database.
Residue numbers refer to the chain shown, from its start.

Columns and labels:
Settings in all cases: stereoisomer not certain
O4F17 [1] = system: T1, O4F17
T1 sequence (whole entry): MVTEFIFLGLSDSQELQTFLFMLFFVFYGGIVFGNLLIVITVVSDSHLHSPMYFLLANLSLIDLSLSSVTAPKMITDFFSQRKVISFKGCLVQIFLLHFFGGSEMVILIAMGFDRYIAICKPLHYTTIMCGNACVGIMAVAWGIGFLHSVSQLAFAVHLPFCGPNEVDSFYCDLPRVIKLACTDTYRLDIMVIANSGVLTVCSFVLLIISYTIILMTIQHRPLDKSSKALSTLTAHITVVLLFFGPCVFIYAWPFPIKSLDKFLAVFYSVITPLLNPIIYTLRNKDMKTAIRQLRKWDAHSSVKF
In short: (§1)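 Each entry records the cell line, G-protein, co-transfected protein and tags used. Methods varied with the source, often transient luciferase assays in mammalian cell lines. A receptor–molecule pair is called responsive (active) if the original authors judged its signal statistically different from baseline and non-responsive (inactive) otherwise.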

O4F17 [2] = system: T2, O4F17; remark: listed apart in the source
T2 sequence (whole entry): T1 sequence (whole entry) with E15G, Q293R
In short: as §1

O4F21 F44L = system: T3, O4F21 F44L
T3 sequence (whole entry): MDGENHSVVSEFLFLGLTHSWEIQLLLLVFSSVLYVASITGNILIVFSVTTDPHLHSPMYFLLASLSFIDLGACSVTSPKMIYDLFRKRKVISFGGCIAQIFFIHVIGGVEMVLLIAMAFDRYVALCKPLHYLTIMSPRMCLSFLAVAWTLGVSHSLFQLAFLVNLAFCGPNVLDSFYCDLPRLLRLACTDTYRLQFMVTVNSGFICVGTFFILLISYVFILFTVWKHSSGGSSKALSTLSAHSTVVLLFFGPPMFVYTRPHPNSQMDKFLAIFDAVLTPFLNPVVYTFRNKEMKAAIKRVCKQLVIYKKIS
In short: as §1

O51A7 E8D = system: T4, O51A7 E8D
T4 sequence (whole entry): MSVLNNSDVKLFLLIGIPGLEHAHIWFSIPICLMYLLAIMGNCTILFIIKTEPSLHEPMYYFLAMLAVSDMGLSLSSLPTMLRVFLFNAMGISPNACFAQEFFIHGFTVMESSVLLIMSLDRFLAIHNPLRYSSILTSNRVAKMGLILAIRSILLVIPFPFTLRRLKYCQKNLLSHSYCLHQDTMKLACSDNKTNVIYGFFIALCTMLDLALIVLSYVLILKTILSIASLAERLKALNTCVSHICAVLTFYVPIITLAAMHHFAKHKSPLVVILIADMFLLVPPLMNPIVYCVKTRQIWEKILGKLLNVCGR
In short: as §1

O51B2 C120R C209S P283S = system: T5, O51B2 C120R C209S P283S
T5 sequence (whole entry): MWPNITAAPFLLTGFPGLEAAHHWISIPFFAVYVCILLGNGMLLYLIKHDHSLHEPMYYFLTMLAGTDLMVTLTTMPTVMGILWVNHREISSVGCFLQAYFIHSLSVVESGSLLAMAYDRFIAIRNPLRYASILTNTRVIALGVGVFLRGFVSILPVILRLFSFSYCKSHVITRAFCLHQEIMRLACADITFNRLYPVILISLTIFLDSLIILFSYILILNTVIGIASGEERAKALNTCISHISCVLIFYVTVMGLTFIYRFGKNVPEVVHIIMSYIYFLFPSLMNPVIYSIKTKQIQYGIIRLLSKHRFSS
In short: as §1

O51B4 M147T = system: T6, O51B4 M147T
T6 sequence (whole entry): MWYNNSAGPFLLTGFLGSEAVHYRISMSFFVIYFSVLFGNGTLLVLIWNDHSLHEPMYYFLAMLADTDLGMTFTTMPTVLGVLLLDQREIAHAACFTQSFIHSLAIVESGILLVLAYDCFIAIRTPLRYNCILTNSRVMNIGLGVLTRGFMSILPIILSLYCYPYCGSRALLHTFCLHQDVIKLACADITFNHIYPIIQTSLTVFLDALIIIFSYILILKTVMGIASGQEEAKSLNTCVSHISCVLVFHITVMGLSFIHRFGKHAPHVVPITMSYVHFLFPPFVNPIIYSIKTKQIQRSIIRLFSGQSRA
In short: as §1

O51B4 = system: T7, O51B4
T7 sequence (whole entry): T6 sequence (whole entry) with V36I
In short: as §1

O51B5 G5S I102T P160L = system: T8, O51B5 G5S I102T P160L
T8 sequence (whole entry): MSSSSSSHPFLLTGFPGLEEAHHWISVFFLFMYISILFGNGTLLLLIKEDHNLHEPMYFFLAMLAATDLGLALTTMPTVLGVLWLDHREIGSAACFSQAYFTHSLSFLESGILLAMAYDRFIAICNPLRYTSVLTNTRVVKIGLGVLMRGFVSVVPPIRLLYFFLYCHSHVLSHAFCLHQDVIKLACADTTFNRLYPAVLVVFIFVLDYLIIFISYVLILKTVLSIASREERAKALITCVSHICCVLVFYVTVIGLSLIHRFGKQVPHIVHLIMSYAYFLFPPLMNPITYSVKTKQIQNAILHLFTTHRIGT
In short: as §1

O51D1 I89V = system: T9, O51D1 I89V
T9 sequence (whole entry): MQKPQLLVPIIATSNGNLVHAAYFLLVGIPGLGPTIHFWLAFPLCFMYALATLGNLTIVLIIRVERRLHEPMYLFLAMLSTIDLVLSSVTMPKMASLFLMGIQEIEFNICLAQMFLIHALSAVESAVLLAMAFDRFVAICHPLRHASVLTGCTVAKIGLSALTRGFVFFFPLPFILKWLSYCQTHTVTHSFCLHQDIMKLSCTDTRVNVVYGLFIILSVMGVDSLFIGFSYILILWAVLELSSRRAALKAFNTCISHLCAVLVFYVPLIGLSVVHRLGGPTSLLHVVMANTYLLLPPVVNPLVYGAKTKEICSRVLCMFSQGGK
In short: as §1

O4F15 S149F = system: T10, O4F15 S149F
T10 sequence (whole entry): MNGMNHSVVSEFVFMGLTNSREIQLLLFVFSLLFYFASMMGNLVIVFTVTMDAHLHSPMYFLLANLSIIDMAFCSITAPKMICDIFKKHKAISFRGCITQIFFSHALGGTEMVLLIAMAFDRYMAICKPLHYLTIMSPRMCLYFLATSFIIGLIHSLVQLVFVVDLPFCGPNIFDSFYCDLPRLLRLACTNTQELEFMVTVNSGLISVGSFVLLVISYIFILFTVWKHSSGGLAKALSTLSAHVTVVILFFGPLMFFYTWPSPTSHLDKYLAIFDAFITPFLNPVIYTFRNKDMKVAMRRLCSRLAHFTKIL
In short: as §1

Measured: odorant receptor agonist call

CCCCCCC=CCCC=O
inactive: O4F17 [1] | O4F17 [2] | O4F21 F44L | O51A7 E8D | O51B2 C120R C209S P283S | O51B4 M147T | O51B4 | O51B5 G5S I102T P160L | O51D1 I89V

CC1=C(O)C(=O)C(C)O1 (centres undefined)
inactive: O4F15 S149F | O4F17 [1] | O4F17 [2] | O4F21 F44L | O51A7 E8D | O51B2 C120R C209S P283S | O51B4 M147T | O51B4 | O51B5 G5S I102T P160L | O51D1 I89V

CC1=NC(C)C(C)S1 (centres undefined)
inactive: O4F15 S149F | O4F17 [1] | O4F17 [2] | O4F21 F44L | O51A7 E8D | O51B2 C120R C209S P283S | O51B4 M147T | O51B4 | O51B5 G5S I102T P160L | O51D1 I89V

CCC1OC(C)=C(O)C1=O (centres undefined)
inactive: O4F15 S149F | O4F17 [1] | O4F17 [2] | O4F21 F44L | O51A7 E8D | O51B2 C120R C209S P283S | O51B4 M147T | O51B4 | O51B5 G5S I102T P160L | O51D1 I89V

CCCC(S)CCOC(C)=O (centres undefined)
inactive: O4F15 S149F | O4F17 [1] | O4F17 [2] | O4F21 F44L | O51A7 E8D | O51B2 C120R C209S P283S | O51B4 M147T | O51B4 | O51B5 G5S I102T P160L | O51D1 I89V

Cc1cnc(C)c(C)n1
inactive: O4F15 S149F | O4F17 [1] | O4F17 [2] | O4F21 F44L | O51A7 E8D | O51B2 C120R C209S P283S | O51B4 M147T | O51B4 | O51B5 G5S I102T P160L | O51D1 I89V

CCC1OC(=O)C(O)=C1C (centres undefined)
inactive: O4F15 S149F | O4F17 [1] | O4F17 [2] | O4F21 F44L | O51A7 E8D | O51B2 C120R C209S P283S | O51B4 M147T | O51B4 | O51B5 G5S I102T P160L | O51D1 I89V

CC1=C(O)C(=O)OC1C (centres undefined)
inactive: O4F15 S149F | O4F17 [1] | O4F17 [2] | O4F21 F44L | O51A7 E8D | O51B2 C120R C209S P283S | O51B4 M147T | O51B4 | O51B5 G5S I102T P160L | O51D1 I89V
